Experimental findings from paper PMC12597218 (Chemmedchem, 2025) are described below.

Each structure is given as a SMILES string. ≈ marks a conversion by molar mass, not a printed value. A value given as a limit tells only on which side of the number the result lay.

In series [1] the test system is Nrf2 (ARE stimulation) in HEK293‐ARE‐Luc reporter cell line. The experiment in a line: Intracellular Nrf2 activation assay. The series is classed as cell-based. As to conditions: 24 h; for Nrf2 activity, fold change in luminescence intensity compared with the control group: test sample 10 μM, n = 3; for Intracellular Nrf2 activating effect at lower concentration (dose‐dependency): 5 μM. The essentials:
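HEK293‐ARE‐Luc (NRF2/ARE luciferase stable line) cells (2.0 × 10⁴/well) were grown 24 h, then given test compound in DMSO (1, 2.5, 5 or 10 μM) for 24 h. One‐step luciferase reagent was added for 15 min at room temperature and luminescence read. Activation is expressed as the luminescence ratio to vehicle control, n = 3. tBHQ served as reference.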

A further series can be described thus: Solubility in PBS. The series is classed as physicochemical. The note with it: 37 °C, pH 7.4, aqueous buffer, kinetic from dmso stock. In a few lines: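 A 10 mM DMSO stock of test compound was diluted into PBS and rotated at 1,000 rpm, 37 °C, for 4 h. The solution was filtered through a 0.45 μm PVDF membrane by centrifugation. […] Two technical replicates.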

Series [2] is described as follows: Metabolic stability in mouse liver microsomes. The series is classed as in vitro ADME. The note with it: pH 7.4. The essentials: (§1)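 Test compound (1 μM) with human or mouse liver microsomes (0.2 mg mL⁻¹), 1 mM EDTA and 0.1 M phosphate (pH 7.4) was preincubated 5 min. Reaction was started with 1 mM NADPH (final) and run 30 min at 37 °C. Samples were quenched in acetonitrile with methyltestosterone internal standard, and parent loss versus time zero was measured by LC–MS/MS. CLint was scaled using 48.8/45.4 mg protein per g liver and 25.7/87.5 g liver per kg (human/mouse). Two technical replicates.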

In series [3] the test system is LPS‐stimulated RAW264.7 cells. The experiment in a line: Anti‐inflammatory effect in LPS‐stimulated RAW264.7 cells. As to conditions: RAW264.7, pretreated 8 h. The series is classed as cell-based, Murine. In a few lines: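 For NO, RAW264.7 cells (5 × 10⁵ cells/500 μL; DMEM, 10% FBS, 37 °C, 5% CO₂) were treated with test compound, given LPS (1 μg mL⁻¹) after 8 h, and incubated 16 h at 37 °C. Supernatant was mixed with Griess reagent and absorbance read at 540 nm. NO was quantified against a NaNO₂ standard. Mean ± SD.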

A short description of series [4]: Parallel artificial membrane permeability assay. The note with it: PAMPA. The series is classed as in vitro ADME. In general terms: In PAMPA a lipid-coated filter parts donor from acceptor wells.
The subject of a further series is HO‐1 and NQO1 mRNA. Kind of series: Nrf2 target gene mRNA expression in RAW264.7 cells. The series is classed as cell-based, Murine. As to conditions: 8 h. In a few lines:
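RAW264.7 murine macrophage‐like cells (DMEM, 10% FBS, 37 °C, 5% CO₂) were treated with test compound for 8 h. HO‐1 and NQO1 mRNA were then measured by quantitative real‐time RT‐PCR with gene‐specific primers, with GAPDH primers also listed. Experiments were independent, at least three times. Mean ± SD.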

Series [5] addresses Keap1‐DC domain and the ETGE‐motif fragment peptide of Nrf2 (Homo sapiens, UniProt Q14145). The experiment in a line: Fluorescence polarization. The series is classed as binding. In a few lines:
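Fluorescence polarization read-out, using a commercial Keap1–Nrf2 inhibitor screening kit run according to the manufacturer's protocol with slight modifications.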

The nature of another series: Protein binding ratio. The series is classed as in vitro ADME. The note with it: bovine, 10% FBS (fetal bovine serum), pH 7.4. The essentials:
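Test compound (1 μM) in 10% FBS (150 μL) was dialysed against 150 μL of 0.1 M phosphate buffer (pH 7.4) across a 12–14 kDa MWCO membrane, 37 °C, 6 h, 80 rpm. Buffer and serum samples were matrix‐matched, precipitated with acetonitrile/IS, and analysed by LC‐MS/MS. fu = C_buffer/C_plasma. Two technical replicates.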

Another series concerns HEK293‐ARE‐Luc cells. The experiment in a line: Cytotoxicity. The series is classed as cell-based. As to conditions: concentrations up to 50 μM. The essentials:
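HEK293‐ARE‐Luc cells (5.0 × 10⁴/well; DMEM, 10% FBS, 37 °C, 5% CO₂) were grown 24 h, then exposed to test compound added in DMSO for 24 h. CCK‐8 (WST‐8) reagent was added for 4 h and absorbance read at 420 nm. Cell viability was calculated, n = 3.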

The nature of series [6]: Metabolic stability in human liver microsomes. The series is classed as in vitro ADME. As to conditions: pH 7.4. The essentials: as §1
In general terms: Liver microsomes are a subcellular fraction often used to study metabolism.

[7] abbreviates: LPS 1 μg mL^−1, ELISA and RT‐PCR.

Keap1‐DC domain and the ETGE‐motif fragment peptide of Nrf2, sequence (Q14145 2-624 limits assumed): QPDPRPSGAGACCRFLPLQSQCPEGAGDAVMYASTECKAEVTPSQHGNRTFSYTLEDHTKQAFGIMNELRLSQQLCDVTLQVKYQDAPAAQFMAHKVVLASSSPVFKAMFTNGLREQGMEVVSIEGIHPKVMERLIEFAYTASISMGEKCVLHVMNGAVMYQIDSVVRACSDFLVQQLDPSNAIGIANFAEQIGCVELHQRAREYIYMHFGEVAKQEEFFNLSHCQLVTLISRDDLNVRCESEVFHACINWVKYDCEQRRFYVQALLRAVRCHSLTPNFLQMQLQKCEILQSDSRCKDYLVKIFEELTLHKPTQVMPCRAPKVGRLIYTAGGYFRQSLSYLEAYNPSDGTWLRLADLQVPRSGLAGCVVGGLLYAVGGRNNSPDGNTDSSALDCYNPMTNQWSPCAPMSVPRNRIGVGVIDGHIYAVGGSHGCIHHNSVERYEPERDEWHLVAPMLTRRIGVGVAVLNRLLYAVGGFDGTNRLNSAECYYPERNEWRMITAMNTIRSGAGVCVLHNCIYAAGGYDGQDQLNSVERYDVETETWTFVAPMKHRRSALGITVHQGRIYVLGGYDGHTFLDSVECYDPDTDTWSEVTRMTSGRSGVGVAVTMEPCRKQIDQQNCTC

Take `CCOc1ccc(S(=O)(=O)Nc2cc(CC(=O)Nc3ccccc3)c(NS(=O)(=O)c3ccc(OCC)cc3)c3ccccc23)cc1` [Compound 5h, 2‐(1,4‐Bis((4‐ethoxyphenyl)sulfonamido)naphthalen‐2‐yl)‐N‐phenylacetamide]: the “Nrf2 activity, fold change in luminescence intensity compared with the control group” value (“Nrf2 activity, fold change” below) in series [1] was “no effect on Nrf2 activity”.

The term solubility denotes the dissolved amount per volume that the medium holds. By CLint scaled is commonly meant the capacity of the preparation to metabolise the compound, expressed as a volume cleared per time. Low values mean greater metabolic stability, high ones faster metabolism. As usually defined, the Papp is a coefficient for how fast a substance crosses the barrier. A lower Papp goes with slow passage. The term IC50 denotes the concentration needed to halve the response being measured. A lower IC50 goes with inhibition by little substance. Broadly, the fraction unbound is free concentration divided by total concentration. In turn, `CCOc1ccc(S(=O)(=O)Nc2cc(CC(=O)N3CCCC3)c(NS(=O)(=O)c3ccc(OCC)cc3)c3ccccc23)cc1` [Compound 5i, N,N′‐(2‐(2‐Oxo‐2‐(pyrrolidin‐1‐yl)ethyl)naphthalene‐1,4‐diyl)bis(4‐ethoxybenzenesulfonamide)] showed a solubility at 4 h in the series “Solubility in PBS” of 2.65 µM (≈ 1.69 µg/mL). In [2], this compound returned a CLint scaled at 1 μM of 2290 mL/min/kg. In addition, the “Intracellular Nrf2 activating effect at lower concentration (dose‐dependency)” value in series [1] is reported as “notable activity”. In series [3] (setting [7]), the CCL2 expression result is “dose‐dependent reduction” and the “TNF‐α expression” value is recorded as “dose‐dependent reduction”. In addition, the “Nitric oxide (NO) level” value in series [3] (LPS 1 μg mL^−1, Griess reagent) is on record as “dose‐dependent reduction”. In addition, the iNOS expression result in [3] (LPS 1 μg mL^−1, RT‐PCR) is reported as “dose‐dependent reduction”. The compound further had a Papp at 4 h in [4] of 3.06 ×10⁻⁶ cm/s. The “NQO1 mRNA expression, increase” value with HO‐1 and NQO1 mRNA (12.5 µM and higher concentrations) is “approximately 50 fold”. Further, in the series on HO‐1 and NQO1 mRNA (12.5 μM), the “HO‐1 mRNA expression” value is reported as “significantly upregulated”. Moreover, the “HO‐1 mRNA expression at higher concentrations” value with HO‐1 and NQO1 mRNA (concentrations above 12.5 μM) was “downregulated the gene relative to the peak expression”. In addition, in series [5], the IC50 came to 1070 ± 40 nM. In “Protein binding ratio”, the fraction unbound at 6 h, 1 μM is below 0.0342. Further, in the series on HEK293‐ARE‐Luc cells, the “Cytotoxicity (WST‐8 assay)” value is reported as “did not exhibit cytotoxicity”. The same compound registered a CLint scaled at 1 μM in series [6] of 546 mL/min/kg.

For `CCOc1ccc(S(=O)(=O)Nc2cc(CC(=O)N3CCCCC3)c(NS(=O)(=O)c3ccc(OCC)cc3)c3ccccc23)cc1` [Compound 5j, N,N′‐(2‐(2‐Oxo‐2‐(piperidin‐1‐yl)ethyl)naphthalene‐1,4‐diyl)bis(4‐ethoxybenzenesulfonamide)], in [1], the “Intracellular Nrf2 activating effect at lower concentration (dose‐dependency)” value was “notable activity” and the “Nrf2 activity, fold change” value is “notable Nrf2 activation effects”. This compound yielded an IC50 in series [5] of 2430 ± 170 nM.

The compound `Cc1cc(=O)n(-c2ccccc2)n1C` [antipyrine] came in with a Papp at 4 h in series [4] of 23.1 ×10⁻⁶ cm/s.

Regarding `COCCc1ccc(OCC(O)CNC(C)C)cc1` (stereo not shown) [metoprolol], the Papp at 4 h in series [4] stood at 1.85 ×10⁻⁶ cm/s.

In the case of `CC(C)(C)c1cc(O)ccc1O` [tBHQ, tert‐butylhydroquinone, reference compound], the “Nrf2 activity, fold change” value in series [1] is on record as “approximately tenfold”.
